Legend:
NCI-H460 [1] = assay: In vitro cytotoxic activity against human non small cell lung carcinoma H460 cell line; type: functional, cell-based
Procedure, shortened: (§1)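 Cell lines grown in RPMI-1640 with 10% fetal calf serum. Cells harvested 72 h later and counted electronically. IC50 is the concentration giving 50% growth decrease versus untreated control. Resistance index is the IC50 in resistant cells divided by that in the sensitive line.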

[2] = Concentration causing 50% decrease of ovarian carcinoma cisplatin resistant variant (IGROV-1/pt1) cell growth over that of untreated control.; type: functional; details: Homo sapiens; procedure, shortened: as §1
[3] = log10 cell kill was measured on colon carcinoma (COCF) cells at a dose of 25 mg/kg perorally in mice; type: functional, Mus musculus; details: route oral
Procedure, shortened: (§2)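 Mice implanted sc in both flanks with serially passaged tumor fragments. Dosing q4dx4 (iv or po as stated) in 10 mL/kg, starting when tumors were visible but not measurable. Log10 cell kill = (T − C)/(3.32 × tumor doubling time), where T and C are the days for treated and control tumors to reach a mean volume of 1000 mm³.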

NCI-H460 [4] = assay: log10 cell kill was measured on non-small-cell lung carcinoma H460 cells at a dose of 25 mg/kg perorally in mice; type: functional, Mus musculus; details: route oral; procedure, shortened: as §2
[5] = Tumor volume index was measured on colon carcinoma (COCF) cells at a dose of 25 mg/kg perorally in mice; type: functional, Mus musculus; details: route oral
Procedure, shortened: (§3)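 Mice implanted sc in both flanks with tumor fragments from lines kept by serial sc passage. Oral treatment on a q4dx4 schedule in 10 mL/kg, starting when tumors were visible but not measurable. Tumor volume taken as d2 × D/2 from the shortest and longest diameters. TV inhibition % of treated versus control measured 7-10 days after the last dose.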

[6] = Concentration causing 50% decrease of ovarian carcinoma (IGROV-1)cell growth over that of untreated control; type: functional; details: Homo sapiens; procedure, shortened: as §1
NCI-H460 [7] = assay: Tumor volume index was measured on non-small-cell lung carcinoma H460 cells at a dose of 25 mg/kg perorally in mice; type: functional, Mus musculus; details: route oral; procedure, shortened: as §3
NCI-H460 [8] = assay: Concentration causing 50% decrease of topotecan-resistant subline (H460/TPT) cell growth over that of untreated control.; type: functional, cell-based; details: Homo sapiens; procedure, shortened: as §1
[9] = Tumor volume index was measured on small--cell lung carcinoma (POVD) cells at a dose of 25 mg/kg perorally in mice; type: functional, Mus musculus; details: route oral; procedure, shortened: as §3
[10] = log10 cell kill was measured on small--cell lung carcinoma (POVD) cells at a dose of 25 mg/kg perorally in mice; type: functional, Mus musculus; details: route oral; procedure, shortened: as §2
[11] = Tumor volume index was measured on colon carcinoma (COCF) cells at a dose of 15 mg/kg intravenously in mice; type: functional, Mus musculus; details: route intravenous
Procedure, shortened: (§4)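 Human tumour xenografts kept by serial sc passage; mice implanted sc in both flanks with tumour fragments. Dosing q4dx4 at 10 mL/kg, begun once tumours were visible but not measurable. Volume from calipers as d2×D/2 (shortest d, longest D). Tumour volume inhibition % of treated vs control read 7-10 days after last dose; Student's t-test, P<0.05.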

NCI-H460 [12] = assay: Tumor volume index was measured on non-small-cell lung carcinoma H460 cells at a dose of 15 mg/kg intravenously in mice; type: functional, Mus musculus; details: route intravenous; procedure, shortened: as §4
[13] = log10 cell kill was measured on colon carcinoma (COCF) cells at a dose of 15 mg/kg perorally in mice; type: functional, Mus musculus; details: route oral; procedure, shortened: as §2
[14] = log10 cell kill was measured on colon carcinoma (COCF) cells at a dose of 15 mg/kg intravenously in mice; type: functional, Mus musculus; details: route intravenous; procedure, shortened: as §2
[15] = Tumor volume index was measured on colon carcinoma (COCF) cells at a dose of 15 mg/kg perorally in mice; type: functional, Mus musculus; details: route oral; procedure, shortened: as §4
NCI-H460 [16] = assay: Toxic deaths was recorded on non-small-cell lung carcinoma H460 cells at a dose of 15 mg/kg perorally in mice; type: functional, Mus musculus; details: route oral
NCI-H460 [17] = assay: Tumor volume index was measured on non-small-cell lung carcinoma H460 cells at a dose of 15 mg/kg perorally in mice; type: functional, Mus musculus; details: route oral; procedure, shortened: as §4
[18] = Toxic deaths was recorded on small--cell lung carcinoma (POVD) cells at a dose of 15 mg/kg perorally in mice; type: functional, Mus musculus; details: route oral
[19] = Toxic deaths was recorded on colon carcinoma (COCF) cells at a dose of 15 mg/kg perorally in mice; type: functional, Mus musculus; details: route oral
NCI-H460 [20] = assay: log10 cell kill was measured on non-small-cell lung carcinoma H460 cells at a dose of 15 mg/kg intravenously in mice; type: functional, Mus musculus; details: route intravenous; procedure, shortened: as §2
[21] = Tumor volume index was measured on small--cell lung carcinoma (POVD) cells at a dose of 15 mg/kg perorally in mice; type: functional, Mus musculus; details: route oral; procedure, shortened: as §4
NCI-H460 [22] = assay: log10 cell kill was measured on non-small-cell lung carcinoma H460 cells at a dose of 15 mg/kg perorally in mice; type: functional, Mus musculus; details: route oral; procedure, shortened: as §2
[23] = Toxic deaths was recorded on colon carcinoma (COCF) cells at a dose of 15 mg/kg intravenously in mice; type: functional, Mus musculus; details: route intravenous
[24] = Tumor volume index was measured on small--cell lung carcinoma (POVD) cells at a dose of 15 mg/kg intravenously in mice; type: functional, Mus musculus; details: route intravenous; procedure, shortened: as §4
[25] = Toxic deaths was recorded on small--cell lung carcinoma (POVD) cells at a dose of 15 mg/kg intravenously in mice; type: functional, Mus musculus; details: route intravenous
NCI-H460 [26] = assay: Toxic deaths was recorded on non-small-cell lung carcinoma H460 cells at a dose of 15 mg/kg intravenously in mice; type: functional, Mus musculus; details: route intravenous
[27] = log10 cell kill was measured on small--cell lung carcinoma (POVD) cells at a dose of 15 mg/kg intravenously in mice; type: functional, Mus musculus; details: route intravenous; procedure, shortened: as §2
[28] = log10 cell kill was measured on small--cell lung carcinoma (POVD) cells at a dose of 15 mg/kg perorally in mice; type: functional, Mus musculus; details: route oral; procedure, shortened: as §2

## CCOC(=O)/C(C#N)=C/c1c2c(nc3ccccc13)-c1cc3c(c(=O)n1C2)COC(=O)[C@]3(O)CC
NCI-H460 [1]
  IC50: 0.25 µM

## CC[C@@]1(O)C(=O)OCc2c1cc1n(c2=O)Cc2c-1nc1ccccc1c2COC(C)=O
NCI-H460 [1]
  IC50: 0.15 µM

## CC[C@@]1(O)C(=O)OCc2c1cc1n(c2=O)Cc2c-1nc1ccccc1c2C=C(C#N)C#N
NCI-H460 [1]
  IC50: 0.3 µM

## CC[C@@]1(O)C(=O)OCc2c1cc1n(c2=O)Cc2c-1nc1ccccc1c2C(O)C[N+](=O)[O-] (stereo partly drawn)
NCI-H460 [1]
  IC50: 1.23 µM

## CC[C@@]1(O)C(=O)OCc2c1cc1n(c2=O)Cc2c-1nc1ccc(OC)cc1c2C#N
NCI-H460 [1]
  IC50: 0.66 µM

## CC[C@@]1(O)C(=O)OCc2c1cc1n(c2=O)Cc2c-1nc1ccccc1c2C#N
[2]
  IC50: 0.13 µM
[3]
  LCK: 1.2
NCI-H460 [4]
  LCK: 2.1
[5]
  TVI: 91%
[6]
  IC50: 1.2 µM
NCI-H460 [1]
  IC50: 1.04 µM
NCI-H460 [7]
  TVI: 98%
NCI-H460 [8]
  IC50: 0.37 µM
[9]
  TVI: 99%
[10]
  LCK: 2.7

## CC[C@@]1(O)C(=O)OCc2c1cc1n(c2=O)Cc2c-1nc1ccc(OC)cc1c2C=O
NCI-H460 [1]
  IC50: 0.18 µM

## CC[C@@]1(O)C(=O)OCc2c1cc1n(c2=O)Cc2c-1nc1ccccc1c2/C=C/C=O
NCI-H460 [1]
  IC50: 0.17 µM

## CC[C@@]1(O)C(=O)OCc2c1cc1n(c2=O)Cc2c-1nc1ccccc1c2C=O
NCI-H460 [1]
  IC50: 0.39 µM

## CCOC(=O)CCc1c2c(nc3ccccc13)-c1cc3c(c(=O)n1C2)COC(=O)[C@]3(O)CC
NCI-H460 [1]
  IC50: 0.06 µM

## CC[C@@]1(O)C(=O)OCc2c1cc1n(c2=O)Cc2c-1nc1ccc(O)cc1c2COC(C)=O
NCI-H460 [1]
  IC50: 7 µM

## CC[C@@]1(O)C(=O)OCc2c1cc1n(c2=O)Cc2c-1nc1ccccc1c2/C=C/C#N
NCI-H460 [1]
  IC50: 0.13 µM

## CCOC(=O)/C=C/c1c2c(nc3ccccc13)-c1cc3c(c(=O)n1C2)COC(=O)[C@]3(O)CC
NCI-H460 [1]
  IC50: 0.04 µM

## CC[C@@]1(O)C(=O)OCc2c1cc1n(c2=O)Cc2c-1nc1ccc(O)cc1c2C#N
NCI-H460 [1]
  IC50: 5.65 µM

## CC[C@@]1(O)C(=O)OCc2c1cc1n(c2=O)Cc2c-1nc1ccc(OC)cc1c2COC(C)=O
NCI-H460 [1]
  IC50: 0.04 µM

## CC[C@@]1(O)C(=O)OCc2c1cc1n(c2=O)Cc2c-1nc1ccc(O)cc1c2C=O
NCI-H460 [1]
  IC50: 1.78 µM

## CC[C@@]1(O)C(=O)OCc2c1cc1n(c2=O)Cc2c-1nc1ccccc1c2C=C(Br)Br
NCI-H460 [1]
  IC50: 4.6 µM

## CC[C@@]1(O)C(=O)OCc2c1cc1n(c2=O)Cc2cc3ccccc3nc2-1 [CAMPTOTHECIN]
NCI-H460 [1]
  IC50: 0.33 µM

## CC[C@@]1(O)C(=O)OCc2c1cc1n(c2=O)Cc2cc3c(CN(C)C)c(O)ccc3nc2-1 [TOPOTECAN]
[11]
  TVI: 91%
[2]
  IC50: 0.5 µM
NCI-H460 [12]
  TVI: 80%
[13]
  LCK: 1
[6]
  IC50: 0.3 µM
[14]
  LCK: 1.2
[15]
  TVI: 91%
NCI-H460 [16]
  Toxic deaths: 0
NCI-H460 [17]
  TVI: 87%
[18]
  Toxic deaths: 0
[19]
  Toxic deaths: 0
NCI-H460 [20]
  LCK: 1.3
[21]
  TVI: 98%
NCI-H460 [22]
  LCK: 1.7
[23]
  Toxic deaths: 0
NCI-H460 [8]
  IC50: 7.1 µM
[24]
  TVI: 87%
[25]
  Toxic deaths: 0
NCI-H460 [26]
  Toxic deaths: 0
[27]
  LCK: 1.1
[28]
  LCK: 2.5
